# Experimental data taken from PubChem BioAssay AID685 (PCMD, 2007).
# About 80 (0.3%) of roughly 30,000 compounds were called active. This is one part of a sample in which actives are shown more often than they occur.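 The calls were made as follows: active = mutant and wild-type yeast strains alike exhibit over 30% growth inhibition; inconclusive = a strain exceeds 50% while the second remains under 30%; inactive = the rest.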
# Assay: yeast growth toxicity, wild-type and mutant, primary screen, cytotoxicity control for eIF2B function restoration project, wild-type and eIF2Bepsilon R284H mutant, A595 (AID 685);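 also: 0% = untreated cell controls and 100% = YPD media blanks without cells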
# Conditions: A595 turbidity, 16 h, stronger effect = higher value, screened at 25 µM (by protocol)
# Method in brief: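 system = S. cerevisiae wild-type or eIF2Bepsilon-R284H mutant strain | buffer or medium = YPD medium | dosing = one dose, 25 µM compound, 0.2% DMSO | schedule = 16 h at 30 °C | measured by = A595 turbidity | evaluation = growth inhibition (%) versus cell controls and blanks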
# [1] = S. cerevisiae eIF2Bepsilon-R284H mutant growth
Compound,growth inhibition [1],growth inhibition (S. cerevisiae wild-type growth)
CC1CCc2c(sc3nc4n(c(=O)c23)CCS4)C1 (centres undefined),15.4%,36.9% (inactive)
CCCCSc1[nH]c(=O)c(C(=O)OCC)cc1C#N,5%,2.76% (inactive)
OC(c1ccccc1)c1nccn1Cc1ccccc1 (centres undefined),6.98%,31% (inactive)
CCCCOc1ccc(N(CC(=O)NCC2CCCO2)C(=O)CCC(=O)Nc2cc(C)ccn2)cc1 (centres undefined),-6.45%,-28.3% (inactive)
O=C(c1ccc(Cl)c(Cl)c1)N1CCCC1,8.89%,28.3% (inactive)
CCCOc1ccc(C2NC(=O)NC(c3ccccc3)=C2C(C)=O)cc1OCC (centres undefined),7.89%,4.64% (inactive)
Cc1cccc(N(CC(=O)N2CCOCC2)S(C)(=O)=O)c1,-23.8%,4.83% (inactive)
Cc1cc2nc(C)n(CCCNC(=O)Nc3ccccc3)c2cc1C,-4.76%,26.8% (inactive)
Cc1ccc(N2C(=O)CC(Sc3ncn[nH]3)C2=O)cc1 (centres undefined),23.8%,1.62% (inactive)
CCOC(=O)N1CCN(C(=O)COc2ccc(Br)cc2)CC1,0%,10.3% (inactive)
Cc1ccc(CNC(=O)COc2ccc(S(=O)(=O)NC(C)C)cc2)cc1,11.6%,20.3% (inactive)
CCOC(=O)c1c(NC(=O)CSc2nnc(CNc3ccc(C)cc3C)o2)sc(C)c1C,25.9%,25.9% (inactive)
COc1ccc(CN2CN(C(C)C)CSC2=S)cc1,81.8%,44.7% (active)
CCn1c(-c2ccoc2C)n[nH]c1=S,22.8%,21.4% (inactive)
O=C(CN1CCOCC1)Nc1ccccc1,12.8%,11.2% (inactive)
Cc1cccn2c(=O)c(/C=C(\C#N)S(=O)(=O)c3ccc(Cl)cc3)c(N3CCC(C(N)=O)CC3)nc12,0%,7.31% (inactive)
Cc1ccc(C2C(C#N)C(C#N)N3CCCN23)cc1 (centres undefined),13%,-7.5% (inactive)
FC(F)(F)c1nnc2ccc(N3CCN(c4ccccc4)CC3)nn12,9.68%,11.8% (inactive)
CCn1nccc1C(=O)Nc1ccc(Cl)c(Cl)c1,-8.33%,12.8% (inactive)
CCN(c1ccccc1)S(=O)(=O)c1ccc(C(=O)Nc2nccs2)cc1,0%,18.7% (inactive)
COC(=O)C1CCN(CC(N)=O)CC1,17.5%,20.8% (inactive)
O=C(c1cccc(F)c1)N1CCC(O)(c2cccnc2)CC1,-27.3%,1.72% (inactive)

Compound,growth inhibition [1],growth inhibition (S. cerevisiae wild-type growth)
Cc1ccc(Cc2c(C)nc3nc(SCC(=O)NCCN4CCOCC4)nn3c2C)cc1,0%,3.33% (inactive)
Cc1ccc(OCC(=O)Nn2cnc3ccccc32)cc1,-33.3%,-14% (inactive)
CC1=NN(/C(=N\c2nnc(C)s2)Nc2ccccc2)[C@H](c2ccc(C)cc2)S1,-6.45%,20.2% (inactive)
Cc1nnc(SCC(=O)Nc2ncc3c(n2)CC(C)(C)CC3=O)s1,10.3%,35% (inactive)
CN(C)/C=C1/C(=O)Nc2ccccc21,0%,16.7% (inactive)
Cn1c(Cn2nnc3ccccc32)nnc1SCC(=O)c1ccccc1F,16.2%,4.07% (inactive)
Cc1ccccc1-c1nnc(SCC(=O)NCc2ccc3c(c2)OCO3)n1C,8.14%,13.1% (inactive)
Cc1cc(C)c2nc(NC(=O)C3CCCO3)sc2c1 (centres undefined),28.2%,10.3% (inactive)
COc1ccc(NC(=O)Cn2c(=O)n(Cc3ccco3)c(=O)c3ccccc32)cc1,-12.8%,-47.3% (inactive)
Cc1ccc(S(=O)(=O)N(c2cccc(C)c2)C2CCS(=O)(=O)C2)cc1 (centres undefined),0%,8.71% (inactive)
CCn1cc(C(=O)NCC2CCCO2)c(=O)c2cc(S(=O)(=O)N3CCCCC3)ccc21 (centres undefined),-11.1%,6.79% (inactive)
c1ccc(CSCCc2ccncc2)cc1,20%,22.3% (inactive)
CC(Oc1ccc(Cl)cc1)c1ccnn1S(C)(=O)=O (centres undefined),10.8%,28.1% (inactive)
CCOc1cc(N2CCOCC2)c(OCC)cc1NC(=O)COC(=O)[C@H](Cc1c[nH]c2ccccc12)NC(C)=O,6.98%,26.6% (inactive)
CC(C)(C)n1nnnc1C(c1ccc(F)cc1)N1CCN(Cc2ccc3c(c2)OCO3)CC1 (centres undefined),-18.2%,15% (inactive)
CCOC(=O)c1ccc2c(c1)nc(SCC(=O)NC(C)C)n2CC,7.69%,3.45% (inactive)
CCOc1ccc(S(=O)(=O)NCCSc2ccccc2)cc1,12.5%,10% (inactive)
O=C(Nc1ccc(Cl)cc1)c1cc2nc(C3CC3)cc(C(F)(F)F)n2n1,-4.05%,1.92% (inactive)
CCSc1ccccc1C(=O)NCc1ccc(OC)cc1,10.3%,2.69% (inactive)
COc1ccc(C)cc1S(=O)(=O)NCCc1ccccc1,12.9%,4.64% (inactive)
Cc1ccc(OCCCC(=O)Nc2ccc(N3CCOCC3)cc2)cc1,-14.3%,12.7% (inactive)
Cc1cc(=O)[nH]c(SCc2cccc(F)c2)n1,0%,10.8% (inactive)

Compound,growth inhibition [1],growth inhibition (S. cerevisiae wild-type growth)
COc1ccc(-c2cc(C)nc3nc(N)nn23)cc1,13.3%,1.72% (inactive)
Cc1ccc(S(=O)(=O)N2CCN(S(=O)(=O)N3CCOCC3)CC2)cc1,-11.9%,10.3% (inactive)
CCCCOc1ccc(C(=O)NCc2ccncc2)cc1,18.6%,33.8% (inactive)
COc1cc(S(=O)(=O)N(Cc2cccs2)C2CC2)ccc1-n1cnnn1,-4.17%,13% (inactive)
CC(C)N(C(=O)COC(=O)c1ccccc1C(=O)N1CCN(c2ccc(F)cc2)CC1)C(C)C,-1.35%,-10% (inactive)
CC(=O)c1cccc(NC(=O)Nc2ccc(C)cc2)c1,12.5%,-4.69% (inactive)
CCOc1ccc(S(=O)(=O)Nc2ccc(S(=O)(=O)Nc3cc(OC)ccc3OC)cc2)cc1,6.38%,5.67% (inactive)
COC(=O)c1ccc(Cc2ccccc2)o1,19.4%,10% (inactive)
N/C(=N\OC(=O)Nc1ccc(Cl)c(Cl)c1)c1ncc(C(F)(F)F)cc1Cl,30.3%,35.2% (active)
O=C(CSCc1ccccc1)N1CCc2ccccc21,9.38%,14.7% (inactive)
C=CCn1c(SCc2c(C(=O)OC)sc(N)c2C(=O)OC)nnc1-c1ccc(Cl)cc1,6.98%,-10.3% (inactive)
CC(C)Oc1ccc(Oc2ccc(C(F)(F)F)cn2)cc1,7.69%,6% (inactive)
COc1ccc(OCC(=O)N2CCOCC2)cc1,17.9%,15.5% (inactive)
O=C(CCC(=O)OCC(F)(F)C(F)F)NCc1ccccc1,8.11%,2.5% (inactive)
Clc1cccc(N=C2NN=C(c3ccc4c(c3)OCCO4)CS2)c1,5.13%,-0.77% (inactive)
O=C(NCCCCCCNC(=O)NCc1ccco1)NCc1ccco1,24.3%,17.8% (inactive)
CCc1c(O)nc(SCC(=O)Nc2ccccc2)n(C(C)CC)c1=O (centres undefined),12.8%,10% (inactive)
CC(c1ccco1)N(C(=O)COc1ccccc1[N+](=O)[O-])c1ccccn1 (centres undefined),-23.8%,-11% (inactive)
CCN(c1ccccc1)S(=O)(=O)c1ccc(NC(=O)C(C)(C)C)cc1,15%,-4.62% (inactive)
O=S1(=O)C=C(SCCN2CCCC2)c2ccccc21,13.5%,27.4% (inactive)
O=C(CSc1n[nH]c(-c2cccnc2)n1)Nc1ccnc2ccccc12,7.69%,1% (inactive)
CCC(=O)N(Cc1ccccc1)c1ccccn1,15%,1.54% (inactive)

Compound,growth inhibition [1],growth inhibition (S. cerevisiae wild-type growth)
CC(C)(C)C(=O)Cn1c(NCCO)nc2ccccc21,-6.25%,21% (inactive)
O=c1c2ccccc2nc2n1C1(CCCCC1)Cc1ccccc1-2,2.94%,5.38% (inactive)
COc1cccc(OCc2cc(/C=N/NC(=O)c3nc(Cl)c(Cl)c(N)c3Cl)ccc2OC)c1,-17.9%,-14.8% (inactive)
CC(C)CC(=O)Nc1cc(C(F)(F)F)ccc1N1CCOCC1,10.5%,18.6% (inactive)
Cc1cccc(NC(=O)C2CCCN2S(=O)(=O)c2ccc(F)cc2)c1C (centres undefined),13.8%,9.79% (inactive)
Nc1c(C(=O)NCc2ccccc2)sc2nc3c(cc12)C(=O)CCC3,0%,-16.4% (inactive)
C=C(C)CSc1nnc(-c2ccc(C)cc2)n1N,10.3%,-3.2% (inactive)
NC(=O)c1ncc(C(F)(F)F)cc1Oc1ccc(F)cc1,-3.33%,19.2% (inactive)
CCC1CCCCN1CCCNC(=O)C1CCC(Cn2c(=O)[nH]c3ccccc3c2=O)CC1 (centres undefined),15.6%,10% (inactive)
CC1CCC2(CC1)NC(=O)N(CC(=O)c1cccn1C)C2=O (centres undefined),-4.76%,3% (inactive)
CN1C(=O)C(CC(N)=O)N(NC(=O)c2ccc(Cl)cc2)C1=S (centres undefined),9.52%,33.8% (inactive)
Cc1cc(=O)[nH]c(SCC(=O)N2c3ccccc3CC2C)n1 (centres undefined),3.57%,4.67% (inactive)
CCCCN1C(=O)/C(=C2/C=CC=CN2C)SC1=S,18.9%,21.5% (inactive)
COC(=O)c1ccc(S(=O)(=O)c2ccc(C(=O)OC)s2)s1,-35.1%,-57.5% (inactive)
CCN(CC)C(=O)CSc1nnc(C2CCCCC2)o1,6.82%,9.66% (inactive)
Cc1ccc(-n2ccc(=O)c(C(=O)O)n2)cc1,18.9%,4.62% (inactive)
O=C(CN1CCSCC1)N/N=C/c1ccc(F)cc1,17.5%,10% (inactive)
Cc1ccc(-c2csc(NC(=O)Cc3cccs3)n2)cc1C,0%,33.1% (inactive)
CC(C)(C)N1CC(c2nc3ccccc3n2Cc2ccc(F)cc2)CC1=O (centres undefined),20%,5% (inactive)
O=c1c2ccccc2nc(CSc2nnnn2-c2ccccc2)n1-c1ccccc1,-14.8%,-3.81% (inactive)
COC(=O)CNC(=O)c1ccccc1F,16.3%,19.7% (inactive)
